# Measurements taken from ChEMBL document CHEMBL4811275, “Iodinated 1,2-diacylhydrazines, benzohydrazide-hydrazones and their analogues as dual antimicrobial and cytotoxic agents” (Bioorg Med Chem, 2021).
# The source made the active and inactive calls. The calls are words filed in the database; no cut-off is given here.
# Legend:
# Candida albicans [1] = experiment: Antifungal activity against Candida albicans ATCC 24443 assessed as reduction in fungal growth incubated for 24 hrs by broth microdilution method based spectrophotometric analysis; type: functional
# Candida albicans [2] = experiment: Antifungal activity against Candida albicans ATCC 24443 assessed as reduction in fungal growth incubated for 48 hrs by broth microdilution method based spectrophotometric analysis; type: functional
# Pichia kudriavzevii [3] = experiment: Antifungal activity against Candida krusei ATCC 6258 assessed as reduction in fungal growth incubated for 24 hrs by broth microdilution method based spectrophotometric analysis; type: functional
# Pichia kudriavzevii [4] = experiment: Antifungal activity against Candida krusei ATCC 6258 assessed as reduction in fungal growth incubated for 48 hrs by broth microdilution method based spectrophotometric analysis; type: functional
# Candida parapsilosis [5] = experiment: Antifungal activity against Candida parapsilosis ATCC 22019 assessed as reduction in fungal growth incubated for 24 hrs by broth microdilution method based spectrophotometric analysis; type: functional; details: Lodderomyces parapsilosis
# Candida parapsilosis [6] = experiment: Antifungal activity against Candida parapsilosis ATCC 22019 assessed as reduction in fungal growth incubated for 48 hrs by broth microdilution method based spectrophotometric analysis; type: functional; details: Lodderomyces parapsilosis
# Lichtheimia corymbifera [7] = experiment: Antifungal activity against Lichtheimia corymbifera CCM 8077 assessed as reduction in fungal growth incubated for 24 hrs by broth microdilution method based spectrophotometric analysis; type: functional
# Lichtheimia corymbifera [8] = experiment: Antifungal activity against Lichtheimia corymbifera CCM 8077 assessed as reduction in fungal growth incubated for 48 hrs by broth microdilution method based spectrophotometric analysis; type: functional
# [9] = system: Trichophyton interdigitale; experiment: Antifungal activity against Trichophyton interdigitale ATCC 9533 assessed as reduction in fungal growth incubated for 72 hrs by broth microdilution method based spectrophotometric analysis; type: functional
# [10] = system: Trichophyton interdigitale; experiment: Antifungal activity against Trichophyton interdigitale ATCC 9533 assessed as reduction in fungal growth incubated for 120 hrs by broth microdilution method based spectrophotometric analysis; type: functional
# Staphylococcus aureus [11] = experiment: Antibacterial activity against Staphylococcus aureus ATCC 29213 assessed as reduction in bacterial growth incubated for 24 hrs by broth microdilution method; type: functional
# In short: (§1)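 Cation-adjusted Mueller-Hinton broth microdilution per EUCAST, modified; compounds from DMSO stocks, final DMSO ≤1% v/v; scale starting from 0.49 µM. Static incubation at 35 ± 2 °C, dark, humidified, read at 24 and 48 h. MIC = lowest concentration with no visible growth by eye; duplicates, parallel readings within one dilution step; growth and medium/DMSO controls included.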
# Staphylococcus aureus [12] = experiment: Antibacterial activity against Staphylococcus aureus ATCC 29213 assessed as reduction in bacterial growth incubated for 48 hrs by broth microdilution method; type: functional; in short: as §1
# Staphylococcus aureus [13] = experiment: Antibacterial activity against methicillin-resistant Staphylococcus aureus ATCC 43300 assessed as reduction in bacterial growth incubated for 24 hrs by broth microdilution method; type: functional
# In short: (§2)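 EUCAST-based broth microdilution in cation-adjusted Mueller-Hinton broth. DMSO stocks, final DMSO ≤1% v/v, concentration scale starting from 0.49 µM. Static incubation at 35 ± 2 °C, dark and humidified. Run in duplicate, accepted only if parallel MICs differ by at most one dilution step. MIC is the lowest concentration with no visible growth by naked eye.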
# Staphylococcus aureus [14] = experiment: Antibacterial activity against methicillin-resistant Staphylococcus aureus ATCC 43300 assessed as reduction in bacterial growth incubated for 48 hrs by broth microdilution method; type: functional; in short: as §2
# [15] = system: Staphylococcus epidermidis; experiment: Antibacterial activity against Staphylococcus epidermidis ATCC 12228 assessed as reduction in bacterial growth incubated for 24 hrs by broth microdilution method; type: functional; in short: as §1
# [16] = system: Staphylococcus epidermidis; experiment: Antibacterial activity against Staphylococcus epidermidis ATCC 12228 assessed as reduction in bacterial growth incubated for 48 hrs by broth microdilution method; type: functional; in short: as §1
# Enterococcus faecalis [17] = experiment: Antibacterial activity against Enterococcus faecalis ATCC 29212 assessed as reduction in bacterial growth incubated for 24 hrs by broth microdilution method; type: functional; in short: as §1
# Enterococcus faecalis [18] = experiment: Antibacterial activity against Enterococcus faecalis ATCC 29212 assessed as reduction in bacterial growth incubated for 48 hrs by broth microdilution method; type: functional; in short: as §1
# Escherichia coli [19] = experiment: Antibacterial activity against Escherichia coli ATCC 25922 assessed as reduction in bacterial growth incubated for 24 hrs by broth microdilution method; type: functional; in short: as §1
# Escherichia coli [20] = experiment: Antibacterial activity against Escherichia coli ATCC 25922 assessed as reduction in bacterial growth incubated for 48 hrs by broth microdilution method; type: functional; in short: as §1
# HepG2 [21] = experiment: Cytotoxicity against human HepG2 cells assessed as reduction in cell viability incubated for 24 hrs by cell-titer 96 aqueous one solution cell proliferation assay; type: functional, cell-based; details: HepG2, 24 h
# HK-2 = experiment: Cytotoxicity against human HK-2 cells assessed as reduction in cell viability incubated for 24 hrs by cell-titer 96 aqueous one solution cell proliferation assay; type: cell-based; details: HK-2, 24 h
# HepG2 [22] = experiment: Antiproliferative activity against human HepG2 cells assessed as increase in caspase 3/7 level at 100 uM incubated for 24 hrs by Caspase-glo reagent based microplate reader analysis relative to control; type: functional
# In short: (§3)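 HepG2 cells seeded at 15 000/well, compounds diluted in complete MEM, 24 h at 37 °C, 5% CO2; untreated vehicle controls. Caspase-Glo 3/7 reagent added, shaken 350 rpm at room temperature 60 min in dark, luminescence read. Expressed as fold of untreated control; triplicate wells, mean ± SD with n = 6.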
# Candida albicans [23] = experiment: Antifungal activity against Candida albicans ATCC 24443 assessed as reduction in fungal growth incubated for 24 hrs by broth microdilution method; type: functional
# In short: (§4)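 Broth microdilution per EUCAST (yeasts and moulds), modified: twofold dilutions from DMSO (final ≤1% v/v) in RPMI-1640 with L-glutamine, 2% glucose, MOPS-buffered pH 7.0; scale from 0.49 µM. Static, dark, humidified, 35 ± 2 °C for 24 and 48 h (Trichophyton interdigitale 72 and 120 h). MIC = complete visible inhibition by eye; duplicates within one dilution step.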
# Candida albicans [24] = experiment: Antifungal activity against Candida albicans ATCC 24443 assessed as reduction in fungal growth incubated for 48 hrs by broth microdilution method; type: functional; in short: as §4
# Pichia kudriavzevii [25] = experiment: Antifungal activity against Candida krusei ATCC 6258 assessed as reduction in fungal growth incubated for 24 hrs by broth microdilution method; type: functional; in short: as §4
# Pichia kudriavzevii [26] = experiment: Antifungal activity against Candida krusei ATCC 6258 assessed as reduction in fungal growth incubated for 48 hrs by broth microdilution method; type: functional; in short: as §4
# Candida parapsilosis [27] = experiment: Antifungal activity against Candida parapsilosis ATCC 22019 assessed as reduction in fungal growth incubated for 24 hrs by broth microdilution method; type: functional; details: Lodderomyces parapsilosis; in short: as §4
# Candida parapsilosis [28] = experiment: Antifungal activity against Candida parapsilosis ATCC 22019 assessed as reduction in fungal growth incubated for 48 hrs by broth microdilution method; type: functional; details: Lodderomyces parapsilosis; in short: as §4
# Lichtheimia corymbifera [29] = experiment: Antifungal activity against Lichtheimia corymbifera CCM 8077 assessed as reduction in fungal growth incubated for 24 hrs by broth microdilution method; type: functional; in short: as §4
# Lichtheimia corymbifera [30] = experiment: Antifungal activity against Lichtheimia corymbifera CCM 8077 assessed as reduction in fungal growth incubated for 48 hrs by broth microdilution method; type: functional; in short: as §4
# [31] = system: Trichophyton interdigitale; experiment: Antifungal activity against Trichophyton interdigitale ATCC 9533 assessed as reduction in fungal growth incubated for 72 hrs by broth microdilution method; type: functional; in short: as §4
# [32] = system: Trichophyton interdigitale; experiment: Antifungal activity against Trichophyton interdigitale ATCC 9533 assessed as reduction in fungal growth incubated for 120 hrs by broth microdilution method; type: functional; in short: as §4
# [33] = Therapeutic index, ratio of IC50 for cytotoxicity against human HepG2 cells to MIC for antifungal activity against Candida albicans ATCC 24443
# Pseudomonas aeruginosa = experiment: Antibacterial activity against Pseudomonas aeruginosa ATCC 27853 assessed as reduction in bacterial growth measured for 24 to 48 hrs by broth microdilution method; type: functional, organism-based; details: time 24-48 hrs; in short: as §1
# Klebsiella pneumoniae = experiment: Antibacterial activity against Klebsiella pneumoniae ATCC 10031 assessed as reduction in bacterial growth measured for 24 to 48 hrs by broth microdilution method; type: functional, organism-based; details: time 24-48 hrs; in short: as §1
# Serratia marcescens = experiment: Antibacterial activity against clinical isolate Serratia marcescens assessed as reduction in bacterial growth measured for 24 to 48 hrs by broth microdilution method; type: functional, organism-based; details: time 24-48 hrs; in short: as §1
# Staphylococcus aureus [34] = experiment: Antibacterial activity against methicillin-susceptible Staphylococcus aureus CCM 4223 assessed as reduction in bacterial growth measured for 24 to 48 hrs by broth microdilution method; type: functional, organism-based; details: time 24-48 hrs; in short: as §1
# HepG2 [35] = experiment: Antiproliferative activity against human HepG2 cells assessed as increase in caspase 3/7 level at 1 uM incubated for 24 hrs by Caspase-glo reagent based microplate reader analysis relative to control; type: functional; in short: as §3
SMILES,MIC (Staphylococcus aureus [11]) [µM],MIC (Staphylococcus aureus [12]) [µM],MIC (Staphylococcus aureus [13]) [µM],MIC (Staphylococcus aureus [14]) [µM],MIC [15] [µM],MIC [16] [µM],MIC (Enterococcus faecalis [17]) [µM],MIC (Enterococcus faecalis [18]) [µM],MIC (Escherichia coli [19]) [µM],MIC (Escherichia coli [20]) [µM],IC50 (HepG2 [21]) [µM],IC50 (HK-2) [µM],fold change (FC) (HepG2 [22]),MIC (Candida albicans [23]) [µM],MIC (Candida albicans [24]) [µM],MIC (Pichia kudriavzevii [25]) [µM],MIC (Pichia kudriavzevii [26]) [µM],MIC (Candida parapsilosis [27]) [µM],MIC (Candida parapsilosis [28]) [µM],MIC (Lichtheimia corymbifera [29]) [µM],also measured
OC(Cn1cncn1)(Cn1cncn1)c1ccc(F)cc1F [FLUCONAZOLE],,,,,,,,,,,,,,,,,,,,,MIC (Candida albicans [1]): 6.5 µM; MIC (Candida albicans [2]): 6.5 µM; MIC (Pichia kudriavzevii [3]): > 104 µM; MIC (Pichia kudriavzevii [4]): > 104 µM; MIC (Candida parapsilosis [5]): 3.3 µM; MIC (Candida parapsilosis [6]): 3.3 µM; MIC (Lichtheimia corymbifera [7]): > 104 µM; MIC (Lichtheimia corymbifera [8]): > 104 µM; MIC [9]: 52.2 µM; MIC [10]: 52.2 µM
O=C(N/N=C/c1cc(I)cc(I)c1O)c1ccc(C(F)(F)F)cc1,31.2,31.2,31.2,31.2,31.2,31.2,31.2,31.2,> 250,> 250,11.7,49.9,1.37,,,,,,,,
O=C(N/N=C/c1cc(I)cc(I)c1O)c1ccc([N+](=O)[O-])cc1,31.2,62.5,31.2,62.5,31.2,62.5,62.5,125,> 125,> 125,24.7,26.8,,1.95,7.81,62.5,> 125,> 125,> 125,31.2,MIC (Lichtheimia corymbifera [30]): 62.5 µM; MIC [31]: 3.9 µM; MIC [32]: 15.6 µM; Ratio [33]: 13.1
O=C(N/N=C/c1cc(I)cc(I)c1O)c1ccc(O)cc1,31.2,62.5,62.5,62.5,62.5,125,250,250,250,250,19.2,,,,,,,,,,Activity (Pseudomonas aeruginosa): inactive; Activity (Klebsiella pneumoniae): inactive; Activity (Serratia marcescens): inactive; Activity (Staphylococcus aureus [34]): Active
O=C(N/N=C/c1cc(I)cc(I)c1O)c1ccc(F)cc1,15.6,31.2,15.6,31.2,31.2,31.2,31.2,62.5,> 500,> 500,12.1,55.6,1.33,62.5,125,125,125,62.5,125,125,MIC (Lichtheimia corymbifera [30]): 125 µM; MIC [31]: 15.6 µM; MIC [32]: 62.5 µM; fold change (FC) (HepG2 [35]): 1.36
